Source: publication PMC2112435 (The Journal of Cell Biology, 1983)

Key:
[1] = tested on: polymorphonuclear leukocytes (PMNs); assay: 125I-BSA uptake and release of TCA-precipitable BSA by PMNs; assay type: cell-based, rabbit; conditions: for k2, rate constant of further processing / k3, rate constant of release of intact material / k3/k2 + k3 / Rate constant for depletion of Ap: Table I
Procedure, shortened: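 Rabbit PMNs in HBSS with 2.4 mg/ml HEPES, 3.3×10^6 cells/ml, settled 15 min at 23°C as a monolayer. Incubated 30 min at 37°C with ¹²⁵I-BSA (6.5 μCi/ml), 1% unlabeled BSA and 2×10^-8 M unlabeled FNLLP to stimulate pinocytosis. Washed 10 min at 4°C, then held in fresh HBSS at 37°C or 4°C for varied times. Medium assayed for TCA-precipitable counts. k3 (release) and k2 (digestion/storage) taken from a kinetic pinosome model.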

[2] = tested on: polymorphonuclear leukocytes (PMNs); conditions: chemotactic peptide taken up by PMNs; cited from earlier work
[3] = tested on: polymorphonuclear leukocytes (PMNs); assay: 3H-FNLLP peptide uptake and release by PMN monolayers; assay type: cell-based, rabbit
[4] = Table I line 2, 2 x 10-0 M/L as printed
[5] = Table I line 4, 2 X 10^-5 M/L as printed (second time)

For “BSA: bovine serum albumin (fatty-acid-free), iodinated by the chloramine-T method, pinocytic marker”, the “k2, rate constant of further processing” value ([1]; BSA 1.5 X 101 cpm/L as printed) was 0.080 min⁻¹, the “k3, rate constant of release of intact material” value ([1]; BSA 1.5 X 101 cpm/L as printed) was 0,103 min-1 and the “k3/k2 + k3” value ([1]; BSA 1.5 X 101 cpm/L as printed) was 0.56. The “k2, rate constant of further processing” value ([1]; BSA 3.7 X 109 cpm/L) was 0,076 min-1, the “k3, rate constant of release of intact material” value ([1]; BSA 3.7 X 109 cpm/L) was 0.108 min⁻¹ and the “k3/k2 + k3” value ([1]; BSA 3.7 X 109 cpm/L) was 0.59. The “Rate constant for depletion of Ap” value ([1]; BSA concentration 1.5 X 101 cpm/L as printed) was 0.182 min⁻¹, the “Rate constant for depletion of Ap” value ([1]; BSA concentration 3.7 X 109 cpm/L) was 0.182 min⁻¹ and the “rate constant of release of TCA-precipitable BSA” value ([1]; as Fig. 4, release at 37C) was 0.182 min⁻¹. The “half-life of release of intact material” value ([1]; uptake primarily via bulk-fluid-phase) was roughly 4 min.

For “N-formyinorleucylleucylphenylalanme [FNLLP]”, the “t1/2 of release as digested peptide” value [2] is given as 23 min, the “rate constant of filling the reversible pinocytic pool” value ([3]; 2 x 10^-8 M 3H-FNLLP, 37C (Fig. 10)) is given as 0.165 min⁻¹ and the “k2, rate constant of further processing (digestion or storage)” value (“k2, rate constant … (digestion or storage)” below) ([3]; Table I line 1, 2 X 10^-5 M/L) is given as 0.097 min⁻¹. The “k3, rate constant of release of intact peptide” value ([3]; Table I line 1, 2 X 10^-5 M/L) was 0.101 min⁻¹, the “k3/k2 + k3” value ([3]; Table I line 1, 2 X 10^-5 M/L) was 0.51 and the “k3, rate constant of release of intact peptide” value [3, 4] was 0.095 min⁻¹. The “k3/k2 + k3” value [3, 4] was 0.50, the “k2, rate constant … (digestion or storage)” value ([3]; Table I line 3, 2 X 10^-7 M/L) was 0.117 min⁻¹ and the “k3, rate constant of release of intact peptide” value ([3]; Table I line 3, 2 X 10^-7 M/L) was 0.081 min⁻¹. The “k3/k2 + k3” value ([3]; Table I line 3, 2 X 10^-7 M/L) was 0.41, the “k2, rate constant … (digestion or storage)” value [3, 5] was 0.131 min⁻¹ and the “k3, rate constant of release of intact peptide” value [3, 5] was 0.067 min⁻¹. The “k3/k2 + k3” value [3, 5] was 0.34, the “k2, rate constant … (digestion or storage)” value ([3]; Table I line 5, 2 X 10^-9 M/L) was 0,128 min-1 and the “k3, rate constant of release of intact peptide” value ([3]; Table I line 5, 2 X 10^-9 M/L) was 0,070 min-1. For the same substance, the “k3/k2 + k3” value ([3]; Table I line 5, 2 X 10^-9 M/L) was 0.35, the “probability that pinocytosed material will be released intact, ratio k3/(k2 + k3)” value ([3]; estimate from Table I) was “approximately 0.5” and the “t1/2 of release of accumulated peptide as intact peptide” value ([3]; inhibitor cocktail (5 mM 2-deoxy-D-glucose, 1 mM sodium fluoride, 0.3 M sucrose, glucose-free HBSS), 37C, 2 x 10^-8 M 3H-FNLLP) was 4 min. For the same substance, the “time at which the amount of peptide accumulated reaches a plateau” value ([3]; inhibitor cocktail, 2 x 10^-8 M 3H-FNLLP, 37C (Fig. 5)) was ~ 15 min and the “rate constant of release of intact peptide” value ([3]; inhibitor cocktail, 37C, 2 x 10^-8 M 3H-FNLLP) was 0.173 min⁻¹.
